pIC50, pKi: −log10 of the molar value. Calls of active or inactive are those of the source. The rule behind the calls is not given here.

In series [1] the target is T1, 5-hydroxytryptamine receptor 6 (Homo sapiens, UniProt P50406). Kind of series: Displacement of [3H]LSD from human cloned 5-HT6 receptor expressed in HeLa cells after 1 hr by scintillation counter. It counts as cell-based. A general note: Displacement assays read how much labelled ligand stays bound in the presence of the test substance.
Series [2] can be described thus: Clearance in Wistar rat at 10 mg/kg, iv. It counts as ADME, organism-based. The arrangement: dose 10 mg/kg, route intravenous. Conditions: in vivo. A digest of the protocol: (§1)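 Fasted male Wistar rats, n=3, single 10 mg/kg intravenous dose in water for injection (2 mL/kg); plasma concentration–time profile used for Cmax, AUC, half-life, Vd and clearance.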
The target of series [3] is CYP2C19 (Homo sapiens, UniProt P33261). The series is described as follows: Inhibition of human CYP2C19 at 3 uM. It counts as ADME. Put shortly:
(§2)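 Isoform-selective inhibition assays using heterologously expressed human CYP enzymes; compounds tested at 3 μM; percent inhibition reported.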

Series [4] can be described thus: Drug metabolism in human liver microsomes. It counts as ADME, Microsome. As to conditions: read-out: Drug metabolism.
Series [5] is described as follows: Cmax in Wistar rat at 10 mg/kg, po. It counts as ADME, organism-based. Also on record: dose 10 mg/kg, route oral. As to conditions: in vivo. Put shortly: (§3)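 Fasted male Wistar rats, n=3, given 10 mg/kg orally in water for injection (10 mL/kg); plasma Cmax, half-life, Vd and clearance derived, with bioavailability from comparison against the 10 mg/kg iv arm.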

The nature of series [6]: Volume of distribution in Wistar rat at 10 mg/kg, iv. It counts as ADME, organism-based. The arrangement: dose 10 mg/kg, route intravenous. As to conditions: in vivo. Put shortly: as §1
Series [7] concerns the target T1, 5-hydroxytryptamine receptor 6. The series is described as follows: Antagonist activity at human recombinant 5-HT6 receptor expressed in CHO cells assessed as inhibition of 5-HT-stimulated cAMP accumulation after 4 hrs by luciferase reporter gene assay. It counts as functional, cell-based. Put shortly: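 Cell-based, non-radioactive reporter gene assay measuring antagonism of 5-HT-stimulated cAMP formation at human 5-HT6 receptor; IC50 and Kb values determined in duplicate.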
For orientation: cAMP levels reflect the balance of adenylyl cyclase and phosphodiesterase activity.

Series [8] addresses Sodium-dependent serotonin transporter (Homo sapiens) (UniProt P31645). Kind of series: Inhibition of SERT at 10 uM. A digest of the protocol: (§4)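 In-house selectivity panel of related receptors and transporters; each compound tested at 1 μM and 10 μM; percent inhibition determined in duplicate and the mean of the two reported.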
A short description of series [9]: AUC in Wistar rat at 10 mg/kg, po. Also on record: dose 10 mg/kg, route oral. It counts as ADME, organism-based. Conditions: plasma. Put shortly:
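Fasted male Wistar rats (n = 3) received a single oral dose of 10 mg/kg in water for injection. AUC is given in ng.hr/mL as part of a pharmacokinetic profile that also includes Cmax, t1/2, Vd and clearance, and uses an i.v. 10 mg/kg arm to derive oral bioavailability.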

Series [10] deals with CYP3A4 (Homo sapiens, UniProt P08684). The series is described as follows: Inhibition of human CYP3A4 at 3 uM. It counts as ADME. Put shortly: as §2
The target of series [11] is Sodium-dependent dopamine transporter (Homo sapiens) (UniProt Q01959). The series is described as follows: Inhibition of DAT at 1 uM. A digest of the protocol: as §4
Series [12] has as its target 5-hydroxytryptamine receptor 2A (Homo sapiens) (UniProt P28223). The series is described as follows: Inhibition of 5-HT2A receptor at 1 uM. A digest of the protocol:
as §4

Series [13] addresses Histamine H4 receptor (Homo sapiens) (UniProt Q9H3N8). Kind of series: Inhibition of histamine H4 receptor at 10 uM. Put shortly:
as §4

Series [14] is described as follows: Cmax in Wistar rat at 10 mg/kg, iv. The arrangement: dose 10 mg/kg, route intravenous. It counts as ADME, organism-based. As to conditions: in vivo. Put shortly: as §1
The target in series [15] is Sodium-dependent dopamine transporter (Homo sapiens) (UniProt Q01959). The series is described as follows: Inhibition of DAT at 10 uM. A digest of the protocol:
as §4

Series [16] is described as follows: Clearance in Wistar rat at 10 mg/kg, po. Also on record: dose 10 mg/kg, route oral. Conditions: in vivo. It counts as ADME, organism-based. Put shortly: as §3
In series [17] the target is T2, 5-hydroxytryptamine receptor 1A (Homo sapiens) (UniProt P08908).
T2 sequence (whole entry): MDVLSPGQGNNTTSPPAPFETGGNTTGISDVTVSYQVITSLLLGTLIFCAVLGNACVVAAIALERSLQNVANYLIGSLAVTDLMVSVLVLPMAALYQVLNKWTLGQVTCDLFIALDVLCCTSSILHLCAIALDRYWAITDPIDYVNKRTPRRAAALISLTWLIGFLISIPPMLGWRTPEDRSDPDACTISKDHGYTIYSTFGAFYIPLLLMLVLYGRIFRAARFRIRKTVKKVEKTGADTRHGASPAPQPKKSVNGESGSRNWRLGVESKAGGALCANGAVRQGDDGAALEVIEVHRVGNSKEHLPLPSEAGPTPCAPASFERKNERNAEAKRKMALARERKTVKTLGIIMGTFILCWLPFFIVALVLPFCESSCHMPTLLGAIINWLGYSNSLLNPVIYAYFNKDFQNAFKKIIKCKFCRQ
Kind of series: Inhibition of 5-HT1A receptor at 10 uM. A digest of the protocol:
as §4

A short description of series [18]: Drug metabolism in rat liver microsomes. It counts as ADME, Microsome. As to conditions: read-out: Drug metabolism. A general note: Liver microsomes are vesicles of endoplasmic reticulum, rich in cytochrome P450 enzymes.
Series [19] deals with 5-hydroxytryptamine receptor 2A (Homo sapiens) (UniProt P28223). Kind of series: Inhibition of 5-HT2A receptor at 10 uM. A digest of the protocol:
as §4

For series [20], the system named is Rattus norvegicus. The series is described as follows: Volume of distribution in Wistar rat at 10 mg/kg, po. It counts as ADME, organism-based. Also on record: dose 10 mg/kg, route oral. Conditions: in vivo. A digest of the protocol: as §3
Series [21] concerns the target Histamine H3 receptor (Homo sapiens) (UniProt Q9Y5N1). The series is described as follows: Inhibition of histamine H3 receptor at 10 uM. Put shortly: as §4
Series [22] shares this target. The series is described as follows: Inhibition of histamine H3 receptor at 1 uM. Put shortly: as §4
In series [23] the target is T3, Alpha-1B adrenergic receptor (Homo sapiens) (UniProt P35368).
T3 sequence (whole entry): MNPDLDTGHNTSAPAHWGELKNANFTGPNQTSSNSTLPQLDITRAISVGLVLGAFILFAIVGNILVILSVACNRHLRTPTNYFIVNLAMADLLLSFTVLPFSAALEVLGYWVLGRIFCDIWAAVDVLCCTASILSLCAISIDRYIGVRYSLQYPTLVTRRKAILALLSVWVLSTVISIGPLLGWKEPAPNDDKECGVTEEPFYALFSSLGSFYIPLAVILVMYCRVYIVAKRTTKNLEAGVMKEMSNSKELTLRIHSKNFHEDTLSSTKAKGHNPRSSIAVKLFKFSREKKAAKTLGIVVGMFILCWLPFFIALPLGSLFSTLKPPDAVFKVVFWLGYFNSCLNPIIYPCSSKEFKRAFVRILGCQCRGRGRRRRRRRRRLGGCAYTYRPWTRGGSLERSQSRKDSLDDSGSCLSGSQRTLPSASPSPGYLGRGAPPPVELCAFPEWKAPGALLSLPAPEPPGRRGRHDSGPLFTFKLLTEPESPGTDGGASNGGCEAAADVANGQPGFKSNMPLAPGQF
Kind of series: Inhibition of alpha1B adrenergic receptor at 1 uM. A digest of the protocol:
as §4

The target of series [24] is T2, 5-hydroxytryptamine receptor 1A (Homo sapiens). Kind of series: Inhibition of 5-HT1A receptor at 1 uM. A digest of the protocol:
as §4

Series [25] deals with D(2) dopamine receptor (Homo sapiens) (UniProt P14416). Kind of series: Inhibition of dopamine D2 receptor at 10 uM. Put shortly: as §4
Series [26] can be described thus: AUC in Wistar rat at 10 mg/kg, iv. It counts as ADME, organism-based. Also on record: dose 10 mg/kg, route intravenous. As to conditions: plasma. Put shortly:
as §1

Series [27] can be described thus: Half life in Wistar rat at 10 mg/kg, iv. As to conditions: in vivo. Also on record: dose 10 mg/kg, route intravenous. It counts as ADME, organism-based. A digest of the protocol:
as §1

The target in series [28] is Sodium-dependent serotonin transporter (Homo sapiens) (UniProt P31645). Kind of series: Inhibition of SERT at 1 uM. Put shortly: as §4
For series [29], the system named is Rattus norvegicus. The series is described as follows: Cognitive enhancing effect in Wistar rat assessed as increase in time send on novel object at 1 to 10 mg/kg, po after 60 mins by novel object recognition test. It counts as functional, organism-based. A digest of the protocol: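 Novel object recognition in rats with 24-h delay procedure; 1, 3 and 10 mg/kg given orally in water for injection (2 mL/kg) 60 min before test; time exploring novel versus familiar object compared by paired t test, n = 8–10/group.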

Series [30] concerns the target Histamine H4 receptor (Homo sapiens) (UniProt Q9H3N8). Kind of series: Inhibition of histamine H4 receptor at 1 uM. A digest of the protocol: as §4
Series [31] concerns the target T3, Alpha-1B adrenergic receptor (Homo sapiens). The series is described as follows: Inhibition of alpha1B adrenergic receptor at 10 uM. A digest of the protocol:
as §4

Series [32] in a line: Half life in Wistar rat at 10 mg/kg, po. As to conditions: in vivo. It counts as ADME, organism-based. The arrangement: dose 10 mg/kg, route oral. A digest of the protocol:
as §3

Series [33] has as its target CYP2D6 (Homo sapiens, UniProt P10635). Kind of series: Inhibition of human CYP2D6 at 3 uM. It counts as ADME. Put shortly: as §2
The nature of series [34]: Oral bioavailability in Wistar rat at 10 mg/kg. It counts as ADME, organism-based. Conditions: in vivo. A digest of the protocol:
as §3

Series [35] is described as follows: Ratio of drug level in brain to plasma in Wistar rat at 10 mg/kg, po. It counts as ADME, organism-based. Also on record: dose 10 mg/kg, route oral. As to conditions: read-out: BPR.
The target in series [36] is D(2) dopamine receptor (Homo sapiens) (UniProt P14416). The series is described as follows: Inhibition of dopamine D2 receptor at 1 uM. A digest of the protocol: as §4

T1 sequence (P50406 whole entry): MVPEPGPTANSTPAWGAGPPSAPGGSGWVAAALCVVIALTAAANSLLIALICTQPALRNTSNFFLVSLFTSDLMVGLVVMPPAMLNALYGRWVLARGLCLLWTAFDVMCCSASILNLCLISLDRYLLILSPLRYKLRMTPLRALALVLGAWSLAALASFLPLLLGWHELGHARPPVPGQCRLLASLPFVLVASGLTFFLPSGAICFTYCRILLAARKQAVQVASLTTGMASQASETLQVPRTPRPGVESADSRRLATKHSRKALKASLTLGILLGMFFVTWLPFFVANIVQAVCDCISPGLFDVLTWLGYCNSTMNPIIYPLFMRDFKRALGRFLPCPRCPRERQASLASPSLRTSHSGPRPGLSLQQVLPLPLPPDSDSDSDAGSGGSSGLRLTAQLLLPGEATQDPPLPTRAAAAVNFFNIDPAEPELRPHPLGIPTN
Sequence of Sodium-dependent dopamine transporter (Homo sapiens) (Q01959 whole entry): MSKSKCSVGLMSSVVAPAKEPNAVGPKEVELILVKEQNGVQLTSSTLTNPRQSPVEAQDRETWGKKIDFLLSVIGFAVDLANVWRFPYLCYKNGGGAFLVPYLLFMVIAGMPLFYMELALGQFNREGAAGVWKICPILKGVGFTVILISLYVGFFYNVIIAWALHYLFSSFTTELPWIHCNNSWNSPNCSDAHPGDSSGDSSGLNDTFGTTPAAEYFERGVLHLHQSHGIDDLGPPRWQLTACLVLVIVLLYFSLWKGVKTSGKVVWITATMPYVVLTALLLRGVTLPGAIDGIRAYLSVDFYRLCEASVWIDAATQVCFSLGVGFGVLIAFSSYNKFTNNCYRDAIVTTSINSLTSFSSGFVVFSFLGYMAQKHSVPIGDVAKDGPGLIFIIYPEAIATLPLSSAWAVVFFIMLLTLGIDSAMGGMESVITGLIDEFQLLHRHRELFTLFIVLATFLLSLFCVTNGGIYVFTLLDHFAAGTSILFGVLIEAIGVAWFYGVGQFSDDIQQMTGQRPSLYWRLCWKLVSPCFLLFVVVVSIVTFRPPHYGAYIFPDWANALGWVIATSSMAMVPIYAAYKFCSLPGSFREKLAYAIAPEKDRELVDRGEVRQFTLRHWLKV
Sequence of Sodium-dependent serotonin transporter (Homo sapiens) (P31645 whole entry, looked up): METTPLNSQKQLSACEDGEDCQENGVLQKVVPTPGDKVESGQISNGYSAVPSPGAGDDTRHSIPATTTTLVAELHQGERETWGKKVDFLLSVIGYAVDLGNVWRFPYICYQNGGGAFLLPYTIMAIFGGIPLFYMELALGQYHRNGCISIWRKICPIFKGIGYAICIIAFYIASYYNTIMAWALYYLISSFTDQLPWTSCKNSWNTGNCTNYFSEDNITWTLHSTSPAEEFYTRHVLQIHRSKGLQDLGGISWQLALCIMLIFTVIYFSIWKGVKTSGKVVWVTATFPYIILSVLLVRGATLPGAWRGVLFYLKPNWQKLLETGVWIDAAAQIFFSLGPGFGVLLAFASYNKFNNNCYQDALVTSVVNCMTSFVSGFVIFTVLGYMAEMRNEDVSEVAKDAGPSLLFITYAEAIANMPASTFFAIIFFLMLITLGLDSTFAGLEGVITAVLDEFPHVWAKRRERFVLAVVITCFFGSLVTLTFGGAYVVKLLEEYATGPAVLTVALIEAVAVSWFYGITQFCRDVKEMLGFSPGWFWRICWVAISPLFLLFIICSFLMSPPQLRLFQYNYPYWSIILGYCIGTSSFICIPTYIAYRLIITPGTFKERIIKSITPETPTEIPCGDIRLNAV
Sequence of 5-hydroxytryptamine receptor 2A (Homo sapiens) (P28223 whole entry): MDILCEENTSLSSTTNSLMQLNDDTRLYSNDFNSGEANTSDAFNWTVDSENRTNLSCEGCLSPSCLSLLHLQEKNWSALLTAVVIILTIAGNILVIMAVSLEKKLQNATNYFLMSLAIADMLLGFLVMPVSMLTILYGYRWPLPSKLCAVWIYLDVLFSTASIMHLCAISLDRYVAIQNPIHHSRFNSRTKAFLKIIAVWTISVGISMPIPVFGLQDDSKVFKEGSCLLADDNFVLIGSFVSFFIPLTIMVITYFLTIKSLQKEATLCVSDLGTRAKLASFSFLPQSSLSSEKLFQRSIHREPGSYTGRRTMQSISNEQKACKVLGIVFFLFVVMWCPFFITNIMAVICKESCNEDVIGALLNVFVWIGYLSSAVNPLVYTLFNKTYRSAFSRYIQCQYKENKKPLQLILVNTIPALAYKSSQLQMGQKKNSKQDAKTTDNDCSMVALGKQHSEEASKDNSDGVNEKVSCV
Sequence of Histamine H3 receptor (Homo sapiens) (Q9Y5N1 whole entry): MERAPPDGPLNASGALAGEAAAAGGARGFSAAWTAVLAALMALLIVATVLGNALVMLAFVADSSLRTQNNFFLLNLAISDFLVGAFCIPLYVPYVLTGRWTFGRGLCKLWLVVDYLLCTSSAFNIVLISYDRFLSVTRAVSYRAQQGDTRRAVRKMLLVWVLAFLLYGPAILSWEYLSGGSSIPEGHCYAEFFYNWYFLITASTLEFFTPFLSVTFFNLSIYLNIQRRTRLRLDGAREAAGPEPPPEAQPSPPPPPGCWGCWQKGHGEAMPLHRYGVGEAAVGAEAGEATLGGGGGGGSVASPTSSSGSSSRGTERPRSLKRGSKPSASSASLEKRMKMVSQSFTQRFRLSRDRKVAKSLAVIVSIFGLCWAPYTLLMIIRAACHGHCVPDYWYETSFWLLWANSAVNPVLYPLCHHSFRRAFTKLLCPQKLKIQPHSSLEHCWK
Sequence of Histamine H4 receptor (Homo sapiens) (Q9H3N8 whole entry): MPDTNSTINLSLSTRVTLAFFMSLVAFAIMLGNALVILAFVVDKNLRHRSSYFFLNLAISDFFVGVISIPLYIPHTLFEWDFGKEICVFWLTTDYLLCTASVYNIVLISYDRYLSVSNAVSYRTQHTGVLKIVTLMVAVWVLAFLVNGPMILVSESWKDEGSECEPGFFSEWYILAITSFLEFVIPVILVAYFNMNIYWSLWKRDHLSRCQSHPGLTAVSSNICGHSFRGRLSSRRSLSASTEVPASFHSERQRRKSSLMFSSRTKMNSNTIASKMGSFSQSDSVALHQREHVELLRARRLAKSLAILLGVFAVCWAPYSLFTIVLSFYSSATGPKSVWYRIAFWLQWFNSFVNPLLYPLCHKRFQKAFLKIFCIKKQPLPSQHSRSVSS
Sequence of D(2) dopamine receptor (Homo sapiens) (P14416 whole entry): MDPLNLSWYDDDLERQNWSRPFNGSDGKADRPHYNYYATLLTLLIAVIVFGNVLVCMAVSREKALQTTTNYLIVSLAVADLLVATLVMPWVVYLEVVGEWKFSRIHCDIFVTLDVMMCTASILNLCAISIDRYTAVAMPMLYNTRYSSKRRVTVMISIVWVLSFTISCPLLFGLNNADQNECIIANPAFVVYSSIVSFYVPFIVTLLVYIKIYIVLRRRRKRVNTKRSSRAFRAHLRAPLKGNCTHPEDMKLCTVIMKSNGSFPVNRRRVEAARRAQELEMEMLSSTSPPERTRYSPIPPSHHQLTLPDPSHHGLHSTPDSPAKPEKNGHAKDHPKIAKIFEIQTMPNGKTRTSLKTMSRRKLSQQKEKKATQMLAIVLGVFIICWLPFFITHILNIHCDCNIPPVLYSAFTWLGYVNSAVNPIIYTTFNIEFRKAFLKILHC
Sequence of CYP2C19 (P33261 whole entry, canonical isoform): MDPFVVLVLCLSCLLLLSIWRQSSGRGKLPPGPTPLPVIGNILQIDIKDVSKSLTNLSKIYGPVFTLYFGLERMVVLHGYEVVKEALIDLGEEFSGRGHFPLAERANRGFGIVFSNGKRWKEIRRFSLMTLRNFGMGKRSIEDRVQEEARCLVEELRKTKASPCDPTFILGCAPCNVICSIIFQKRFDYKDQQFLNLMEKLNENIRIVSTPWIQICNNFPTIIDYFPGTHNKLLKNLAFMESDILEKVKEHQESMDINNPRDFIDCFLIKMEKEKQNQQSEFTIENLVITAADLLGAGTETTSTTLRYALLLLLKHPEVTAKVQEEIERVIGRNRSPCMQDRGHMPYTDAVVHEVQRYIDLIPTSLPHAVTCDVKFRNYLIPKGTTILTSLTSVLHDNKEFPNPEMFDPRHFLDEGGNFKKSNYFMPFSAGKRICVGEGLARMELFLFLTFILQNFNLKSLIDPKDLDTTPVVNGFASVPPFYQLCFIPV
Sequence of CYP2D6 (P10635 whole entry): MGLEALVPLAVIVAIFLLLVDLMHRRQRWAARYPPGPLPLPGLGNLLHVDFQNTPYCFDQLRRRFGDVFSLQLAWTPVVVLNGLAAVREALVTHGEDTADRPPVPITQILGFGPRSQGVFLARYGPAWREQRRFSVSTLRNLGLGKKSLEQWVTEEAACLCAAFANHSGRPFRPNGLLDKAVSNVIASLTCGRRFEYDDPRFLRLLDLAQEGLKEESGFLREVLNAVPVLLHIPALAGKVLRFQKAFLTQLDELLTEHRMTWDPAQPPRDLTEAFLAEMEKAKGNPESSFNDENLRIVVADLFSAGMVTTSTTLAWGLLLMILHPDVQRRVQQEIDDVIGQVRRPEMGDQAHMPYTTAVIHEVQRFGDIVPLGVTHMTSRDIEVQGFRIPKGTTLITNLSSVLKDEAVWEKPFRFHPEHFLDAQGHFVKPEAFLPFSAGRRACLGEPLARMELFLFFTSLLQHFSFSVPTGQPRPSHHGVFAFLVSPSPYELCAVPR
Sequence of CYP3A4 (P08684 whole entry): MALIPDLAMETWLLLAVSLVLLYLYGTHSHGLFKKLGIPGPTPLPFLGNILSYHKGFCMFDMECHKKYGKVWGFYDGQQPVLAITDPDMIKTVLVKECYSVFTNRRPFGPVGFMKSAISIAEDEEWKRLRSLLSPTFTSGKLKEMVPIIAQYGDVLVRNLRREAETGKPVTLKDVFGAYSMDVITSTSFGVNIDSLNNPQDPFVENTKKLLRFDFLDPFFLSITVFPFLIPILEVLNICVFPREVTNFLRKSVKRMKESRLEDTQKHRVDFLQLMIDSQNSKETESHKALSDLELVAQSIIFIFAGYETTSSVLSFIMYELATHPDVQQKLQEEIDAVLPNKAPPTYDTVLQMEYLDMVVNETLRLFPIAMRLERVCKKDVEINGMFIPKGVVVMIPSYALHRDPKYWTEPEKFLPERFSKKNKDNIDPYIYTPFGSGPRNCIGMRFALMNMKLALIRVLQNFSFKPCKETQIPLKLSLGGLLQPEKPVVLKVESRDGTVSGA

In the case of `NC1CCc2[nH]c3ccc(S(=O)(=O)c4ccccc4)cc3c2C1` (configuration not stated), the negative logarithm of the Ki (pKi) in series [1] is 7.24.
`COc1ccc2c(c1)c1c(n2S(=O)(=O)c2ccccc2)CCC(N(C)C)C1` (racemic) gave a clearance in series [2] of 73.8 mL/min/kg. For the same molecule, the results for the inhibition at 3 µM in series [3], in [10] and in [33] were 50%, 10% and 50%, respectively. For the same molecule, the values for the metabolised in series [4] and in [18] were 49% and 74%, respectively. Moreover, the Cmax was 90 ng/mL in [5] and 928 ng/mL in [14]. The Vd was 24.3 L/kg in series [6] and 21.95 L/kg in [20]. For the same molecule, the pIC50 in [7] was 6.34. Further, the Kb in series [7] came to 4.7 nM. Besides, the inhibition in series [8] stood at 3.35%; in [11], 1.48%; in series [12], 8.15%; in series [13] it was 13.9%; in series [15], 6.23%; in series [17], 43.1%. In addition, the inhibition was found to be 46.7% in [19]; 32.7% in [21]; 22.8% in series [22]; 5.21% in series [23]; 28.3% in [24]; 51.3% in [25]. For the same molecule, the inhibition stood at 2.52% in series [28], 0% in series [30], 5.26% in series [31] and 11% in series [36]. Further, the exposure (AUC) in series [9] turned out to be 544 ng·h/mL; in series [26], 2120 ng·h/mL. The CL/F in series [16] turned out to be 331 mL/min/kg. Besides, the figures for the half-life in [27] and in [32] were 3.86 h and 7.67 h, respectively. In addition, the outcome in [29] was Active. In [34], this molecule came in with a bioavailability of 26%. Besides, in series [35], the Kp came out at 7.6.

The term pKi denotes −log10 of the Ki, conventionally taken in molar units. The low end stands for a large Ki, the high end for a small Ki. One may read the clearance as the rate of elimination divided by the concentration. A low value points to inefficient removal. The inhibition is how much of the control response was suppressed. As usually defined, the Cmax is the maximum level reached in the sampled fluid or tissue. What is called pIC50 is the IC50 on a negative log10 scale, so that one unit is a factor of ten. Usually Kb stands for the equilibrium dissociation constant of an antagonist, usually derived from a functional assay. Broadly, the AUC is the area under the concentration-time curve, a measure of exposure. By CL/F is commonly meant clearance divided by bioavailability, as obtained after extravascular dosing. Usually half-life stands for how long it takes for the measured level to halve. A high value points to slow loss. For orientation: bioavailability means dose-corrected exposure relative to a reference, in per cent. A lower bioavailability goes with poor availability.

The record behind these values is ChEMBL document CHEMBL2163192, “N,N-Dimethyl-[9-(arylsulfonyl)-2,3,4,9-tetrahydro-1H-carbazol-3-yl]amines as novel, potent and selective 5-HT₆ receptor antagonists” (Bioorg Med Chem Lett, 2012).
